Laboratory results published in ChEMBL document CHEMBL1944567, “Synthesis, biological evaluation, and molecular modeling of chalcone derivatives as potent inhibitors of Mycobacterium tuberculosis protein tyrosine phosphatases (PtpA and PtpB)” (J Med Chem, 2012).

Tests used:
[1] = biological target: T1, Low molecular weight protein-tyrosine phosphatase A (Mycobacterium tuberculosis, UniProt P9WIA1); assay: Inhibition of Mycobacterium tuberculosis PTP-A using p-nitrophenyl phosphate as substrate measured for 10 mins by spectrofluorimetry
T1 sequence (P9WIA1 whole entry): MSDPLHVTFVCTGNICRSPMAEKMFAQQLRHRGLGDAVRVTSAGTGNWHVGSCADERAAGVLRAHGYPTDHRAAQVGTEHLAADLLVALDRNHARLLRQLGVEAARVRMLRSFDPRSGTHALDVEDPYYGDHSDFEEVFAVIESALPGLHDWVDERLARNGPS
How it was run: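 A410 read each minute over 10 min at 37 °C. Residual activity compared with wells without inhibitor; IC50 by linear regression of % inhibition against concentration. Triplicate, two independent experiments.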

[2] = Solubility of the compound; assay type: physicochemical
[3] = biological target: T2, Phosphotyrosine-protein phosphatase PTPB (Mycobacterium tuberculosis) (UniProt P96830); assay: Inhibition of Mycobacterium tuberculosis PTP-B using p-nitrophenyl phosphate as substrate at 25 uM measured for 10 mins by spectrofluorimetry
T2 sequence (whole entry): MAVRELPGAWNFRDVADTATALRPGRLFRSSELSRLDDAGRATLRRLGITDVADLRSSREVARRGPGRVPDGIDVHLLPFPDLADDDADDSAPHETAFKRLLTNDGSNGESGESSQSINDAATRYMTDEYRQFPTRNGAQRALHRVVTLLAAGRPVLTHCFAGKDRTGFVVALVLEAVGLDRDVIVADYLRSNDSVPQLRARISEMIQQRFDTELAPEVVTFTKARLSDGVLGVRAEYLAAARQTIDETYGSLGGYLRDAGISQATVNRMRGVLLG
How it was run: (§1)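 Single-point screen at 25 μM final compound, added from 1.0 × 10−3 M DMSO stock, with recombinant Mtb PtpA or PtpB (0.4 μg/μL final) in 20 mM imidazole pH 7.0 with 40 mM pNPP. Reaction started by adding enzyme. p-Nitrophenol release read at 410 nm every min for 10 min at 37 °C. Residual activity was taken from the absorbance difference between 6 and 2 min; two experiments, each in triplicate.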

[4] = biological target: T3, Low molecular weight protein-tyrosine phosphatase A (Mycobacterium tuberculosis) (UniProt P9WIA1); assay: Inhibition of Mycobacterium tuberculosis PTP-A using p-nitrophenyl phosphate as substrate at 25 uM measured for 10 mins by spectrofluorimetry; how it was run: as §1
T3 sequence (whole entry): T1 sequence (P9WIA1 whole entry)

O=C(/C=C/c1ccc(Cl)cc1Cl)c1ccc2c(c1)OCO2
IC50 [1]: 407 µM
solubility [2]: soluble
inhibition [3]: 0%
inhibition [4]: 27%

O=C(/C=C/c1ccc2ccccc2c1)c1ccc(-n2ccnc2)cc1
IC50 [1]: 100 µM
solubility [2]: soluble
inhibition [3]: 0%
inhibition [4]: 40%

COc1ccc(/C=C/C(=O)c2ccc3ccccc3c2)cc1
IC50 [1]: 93 µM
solubility [2]: soluble
inhibition [3]: 0%
inhibition [4]: 35%

COc1cccc(OC)c1/C=C/C(=O)c1ccc2ccccc2c1
IC50 [1]: 214 µM
solubility [2]: soluble
inhibition [3]: 24%
inhibition [4]: 40%

COc1ccc(C(=O)/C=C/c2ccc3c(c2)OCO3)c(OC)c1
IC50 [1]: 101 µM
solubility [2]: soluble
inhibition [3]: 0%
inhibition [4]: 42%

O=C(/C=C/c1ccc(Br)cc1)c1ccc2c(c1)OCO2
IC50 [1]: 66 µM
solubility [2]: soluble
inhibition [3]: 9%
inhibition [4]: 37%

O=C(/C=C/c1ccc([N+](=O)[O-])cc1)c1ccc2c(c1)OCO2
IC50 [1]: 74 µM
solubility [2]: soluble
inhibition [3]: 10%
inhibition [4]: 35%

O=C(/C=C/c1cccc(C(F)(F)F)c1)c1ccc2c(c1)OCO2
IC50 [1]: 155 µM
solubility [2]: soluble
inhibition [3]: 0%
inhibition [4]: 41%

COc1cc(OC)c(/C=C/C(=O)c2ccc3ccccc3c2)c(OC)c1
IC50 [1]: 1660 µM
solubility [2]: soluble
inhibition [3]: 0%
inhibition [4]: 49%

O=C(/C=C/c1cccc2ccccc12)c1ccc2ccccc2c1
IC50 [1]: 93 µM
solubility [2]: soluble
inhibition [3]: 0%
inhibition [4]: 43%

COc1cc(/C=C/C(=O)c2ccc(Br)cc2)ccc1OCc1ccccc1
IC50 [1]: 302 µM
solubility [2]: soluble
inhibition [3]: 0%
inhibition [4]: 63%

Cc1ccc(/C=C/C(=O)c2ccc3ccccc3c2)o1
IC50 [1]: 1020 µM
solubility [2]: soluble
inhibition [3]: 0%
inhibition [4]: 30%

O=C(/C=C/c1ccc(Cl)c(C(F)(F)F)c1)c1ccc2ccccc2c1
solubility [2]: soluble
inhibition [3]: 0%
inhibition [4]: 13%

COc1cc(OC)c(OC)cc1/C=C/C(=O)c1ccc2ccccc2c1
solubility [2]: soluble
inhibition [3]: 0%
inhibition [4]: 7%

COc1ccc2nc(Cl)c(/C=C/C(=O)c3ccc4ccccc4c3)cc2c1
solubility [2]: soluble
inhibition [3]: 17%
inhibition [4]: 22%

O=C(/C=C/c1ccc(C(F)(F)F)cc1)c1ccc2c(c1)OCO2
solubility [2]: soluble
inhibition [3]: 0%
inhibition [4]: 7%

COc1ccc(/C=C/C(=O)c2ccc3c(c2)OCO3)c(OC)c1OC
IC50 [1]: 83 µM
solubility [2]: soluble
inhibition [3]: 9%
inhibition [4]: 26%

O=C(/C=C/c1cccc(Cl)c1)c1ccc2ccccc2c1
solubility [2]: soluble
inhibition [3]: 0%
inhibition [4]: 7%

O=C(/C=C/c1ccc(Cl)cc1)c1ccc2c(c1)OCO2
IC50 [1]: 117 µM
solubility [2]: soluble
inhibition [3]: 0%
inhibition [4]: 38%

O=C(/C=C/c1cccc(Cl)c1)c1ccc2c(c1)OCO2
solubility [2]: soluble
inhibition [3]: 0%
inhibition [4]: 23%

COc1cc(/C=C/C(=O)c2ccc3ccccc3c2)ccc1OCc1ccccc1
solubility [2]: soluble
inhibition [3]: 0%
inhibition [4]: 5%

O=C(/C=C/c1ccc2ccccc2c1)c1cc(Cl)ccc1Cl
solubility [2]: soluble
inhibition [3]: 20%
inhibition [4]: 0%

O=C(/C=C/c1ccc2c(c1)OCO2)c1ccc2c(c1)OCO2
solubility [2]: soluble
inhibition [3]: 0%
inhibition [4]: 6%

COc1ccc2nc(Cl)c(/C=C/C(=O)c3ccc4c(c3)OCO4)cc2c1
IC50 [1]: 93 µM
solubility [2]: soluble
inhibition [3]: 0%
inhibition [4]: 29%

COc1cc(OC)c(OC)cc1/C=C/C(=O)c1ccc2c(c1)OCO2
solubility [2]: soluble
inhibition [3]: 19%
inhibition [4]: 19%

O=C(/C=C/c1cccs1)c1ccc2c(c1)OCO2
solubility [2]: soluble
inhibition [3]: 0%
inhibition [4]: 7%

O=C(/C=C/c1ccc2ccccc2c1)c1ccc2ccccc2c1
IC50 [1]: 93 µM
solubility [2]: soluble
inhibition [3]: 25%
inhibition [4]: 39%

COc1cc(/C=C/C(=O)c2ccc3c(c2)OCO3)ccc1OCc1ccccc1
solubility [2]: soluble
inhibition [3]: 0%
inhibition [4]: 12%

O=C(/C=C/c1cccs1)c1ccc2ccccc2c1
solubility [2]: soluble
inhibition [3]: 0%
inhibition [4]: 15%

COc1ccc(/C=C/C(=O)c2ccc3c(c2)OCO3)cc1
solubility [2]: soluble
inhibition [3]: 11%
inhibition [4]: 17%

COc1cccc(C(=O)/C=C/c2ccc3ccccc3c2)c1
solubility [2]: soluble
inhibition [3]: 0%
inhibition [4]: 0%

N#Cc1ccc(/C=C/C(=O)c2ccc3ccccc3c2)cc1
solubility [2]: soluble
inhibition [3]: 20%
inhibition [4]: 21%

COc1ccc(/C=C/C(=O)c2ccc3c(c2)OCO3)cc1OC
solubility [2]: soluble
inhibition [3]: 0%
inhibition [4]: 19%

N#Cc1ccc(/C=C/C(=O)c2ccc3c(c2)OCO3)cc1
solubility [2]: soluble
inhibition [3]: 0%
inhibition [4]: 4%

O=C(/C=C/c1ccccc1Cl)c1ccc2c(c1)OCO2
solubility [2]: soluble
inhibition [3]: 0%
inhibition [4]: 5%

O=C1COc2ccc(C(=O)/C=C/c3ccc4ccccc4c3)cc2N1
solubility [2]: soluble
inhibition [3]: 24%
inhibition [4]: 0%

COc1cc(/C=C/C(=O)c2ccc3c(c2)OCO3)cc(OC)c1OC
solubility [2]: soluble
inhibition [3]: 0%
inhibition [4]: 5%

O=C(/C=C/c1cc(Cl)cc(Cl)c1)c1ccc2c(c1)OCO2
solubility [2]: soluble
inhibition [3]: 0%
inhibition [4]: 14%

COc1cc(OC)cc(C(=O)/C=C/c2ccc3ccccc3c2)c1
solubility [2]: soluble
inhibition [3]: 10%
inhibition [4]: 0%

O=C(/C=C/c1ccccc1Cl)c1ccc2ccccc2c1
solubility [2]: soluble
inhibition [3]: 13%
inhibition [4]: 0%

O=C(/C=C/c1ccc2ccccc2c1)c1ccc(Cl)c(Cl)c1
solubility [2]: soluble
inhibition [3]: 18%
inhibition [4]: 9%

O=C(/C=C/c1cccc(C(F)(F)F)c1)c1ccc2ccccc2c1
solubility [2]: soluble
inhibition [3]: 0%
inhibition [4]: 24%

COc1cc(OC)c(C(=O)/C=C/c2ccc3c(c2)OCO3)c(OC)c1
solubility [2]: soluble
inhibition [3]: 15%
inhibition [4]: 0%

COc1ccc(OC)c(C(=O)/C=C/c2ccc(OCc3ccccc3)c(OC)c2)c1
solubility [2]: soluble
inhibition [3]: 16%
inhibition [4]: 12%

O=C(/C=C/c1ccc(-c2ccccc2[N+](=O)[O-])o1)c1ccc2ccccc2c1
solubility [2]: soluble
inhibition [3]: 7%
inhibition [4]: 9%

COc1cccc(/C=C/C(=O)c2ccc3c(c2)OCO3)c1
solubility [2]: soluble
inhibition [3]: 0%
inhibition [4]: 10%

O=C(/C=C/c1ccc(F)cc1)c1ccc2c(c1)OCO2
solubility [2]: soluble
inhibition [3]: 0%
inhibition [4]: 0%

COc1cc(/C=C/C(=O)c2ccc(-n3ccnc3)cc2)ccc1OCc1ccccc1
IC50 [1]: 102 µM
solubility [2]: soluble
inhibition [3]: 0%
inhibition [4]: 38%

O=C(/C=C/c1ccccc1)c1ccc2c(c1)OCO2
solubility [2]: soluble
inhibition [3]: 0%
inhibition [4]: 0%

COc1cccc(OC)c1/C=C/C(=O)c1ccc2c(c1)OCO2
solubility [2]: soluble
inhibition [3]: 0%
inhibition [4]: 4%

O=C(/C=C/c1cc(Cl)cc(Cl)c1)c1ccc2ccccc2c1
solubility [2]: soluble
inhibition [3]: 29%
inhibition [4]: 19%

COc1cc(/C=C/C(=O)c2ccc3c(c2)OCO3)ccc1O
solubility [2]: soluble
inhibition [3]: 0%
inhibition [4]: 0%

O=C(/C=C/c1c(Cl)cccc1Cl)c1ccc2ccccc2c1
solubility [2]: soluble
inhibition [3]: 0%
inhibition [4]: 16%

COc1cc(OC)c(C(=O)/C=C/c2ccc3ccccc3c2)cc1OC
solubility [2]: soluble
inhibition [3]: 14%
inhibition [4]: 22%

COc1cccc(/C=C/C(=O)c2ccc3ccccc3c2)c1
solubility [2]: soluble
inhibition [3]: 0%
inhibition [4]: 10%

O=C(/C=C/c1ccc(-c2ccccc2[N+](=O)[O-])o1)c1ccc2c(c1)OCO2
solubility [2]: soluble
inhibition [3]: 10%
inhibition [4]: 19%
